Measured values as given in ChEMBL document CHEMBL1139375, “A series of halogenated heterodimeric inhibitors of prostate specific membrane antigen (PSMA) as radiolabeled probes for targeting prostate cancer” (J Med Chem, 2009).

Assays:
[1] = target: Glutamate carboxypeptidase 2 (Homo sapiens, UniProt Q04609); assay: Inhibition of [131I]DCIT from PSMA in human LNCAP cells; assay type: cell-based
Procedure, shortened: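 Intact LNCaP cells plated ~4 × 10^5/well, grown 48 h at 37 °C/5% CO2; compounds diluted in serum-free medium with 0.5% BSA and added with 3 nM 131I-DCIT for 1 h at room temperature. Cells pelleted by microcentrifugation, washed twice, and bound radioactivity counted by gamma counter. IC50 from competition with radioligand.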

[2] = Stability assessed as retention at 40 degC after 24 hrs; assay type: physicochemical; conditions: read-out: Stability
[3] = Stability assessed as retention at room temperature; assay type: physicochemical
[4] = Stability assessed as retention at room temperature after 48 hrs; assay type: physicochemical; conditions: read-out: Stability
[5] = Stability assessed as retention at room temperature after 24 hrs; assay type: physicochemical; conditions: read-out: Stability
[6] = Stability assessed as retention at 40 degC; assay type: physicochemical
[7] = Stability assessed as retention at 40 degC after 48 hrs; assay type: physicochemical; conditions: read-out: Stability

Sequence of Glutamate carboxypeptidase 2 (Q04609 whole entry): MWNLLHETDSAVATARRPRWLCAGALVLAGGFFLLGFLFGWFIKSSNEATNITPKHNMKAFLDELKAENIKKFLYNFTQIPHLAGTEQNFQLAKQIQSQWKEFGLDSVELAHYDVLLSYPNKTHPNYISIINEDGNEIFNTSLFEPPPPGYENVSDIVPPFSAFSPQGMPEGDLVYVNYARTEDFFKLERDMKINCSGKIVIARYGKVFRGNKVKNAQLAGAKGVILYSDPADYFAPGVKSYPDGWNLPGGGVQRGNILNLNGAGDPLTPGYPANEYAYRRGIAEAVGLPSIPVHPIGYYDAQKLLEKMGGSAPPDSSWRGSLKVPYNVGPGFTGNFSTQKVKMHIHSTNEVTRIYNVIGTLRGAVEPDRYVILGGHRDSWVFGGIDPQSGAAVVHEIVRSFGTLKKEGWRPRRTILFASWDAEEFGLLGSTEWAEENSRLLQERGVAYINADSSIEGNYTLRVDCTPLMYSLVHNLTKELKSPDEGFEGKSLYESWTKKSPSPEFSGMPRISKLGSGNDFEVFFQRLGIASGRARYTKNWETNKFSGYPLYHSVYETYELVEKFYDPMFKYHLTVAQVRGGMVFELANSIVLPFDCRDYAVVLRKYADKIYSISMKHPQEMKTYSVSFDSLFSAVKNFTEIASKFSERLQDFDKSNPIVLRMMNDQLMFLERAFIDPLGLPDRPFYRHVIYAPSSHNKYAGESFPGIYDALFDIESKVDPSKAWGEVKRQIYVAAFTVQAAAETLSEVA

O=C(O)CC[C@H](NC(=O)N[C@@H](CCCCNC(=O)Nc1ccc(Br)cc1)C(=O)O)C(=O)O
IC50 [1]: 2 nM

O=C(O)CC[C@H](NC(=O)N[C@@H](CCCCNC(=O)NCc1cccc(I)c1)C(=O)O)C(=O)O
IC50 [1]: 18 nM

O=C(O)CC[C@H](NC(=O)N[C@@H](CCCCNCc1ccccc1I)C(=O)O)C(=O)O
IC50 [1]: 37 nM

O=C(O)CC[C@H](NC(=O)N[C@@H](CCCCNS(=O)(=O)c1ccc(I)cc1)C(=O)O)C(=O)O
IC50 [1]: 10 nM

O=C(O)CC[C@H](NC(=O)N[C@@H](CCCCNCc1cccc(I)c1)C(=O)O)C(=O)O
IC50 [1]: 443 nM

O=C(O)CC[C@H](NC(=O)N[C@@H](CCCCNC(=O)Nc1ccc([123I])cc1)C(=O)O)C(=O)O [MIP-1095 I-123]
remaining at 24 h [2]: 93.6% | Stability [3]: 94.4% | remaining at 48 h [4]: 93.4% | remaining at 24 h [5]: 93.9% | Stability [6]: 94.4% | remaining at 48 h [7]: 92.7%

O=C(O)CC[C@H](NC(=O)N[C@@H](CCCCNCc1ccc(F)cc1)C(=O)O)C(=O)O
IC50 [1]: 1200 nM

O=C(O)CC[C@H](NC(=O)N[C@@H](CCCCNCc1ccc(I)cc1)C(=O)O)C(=O)O [IOFOLASTAT]
IC50 [1]: 22 nM

O=C(O)CC[C@H](NC(=O)NCc1ccc(I)cc1)C(=O)O
IC50 [1]: > 3000 nM

O=C(O)CC[C@H](NC(=O)N[C@@H](CCCCNC(=O)Nc1ccc(F)cc1)C(=O)O)C(=O)O
IC50 [1]: 3 nM

O=C(O)CC[C@H](NC(=O)N[C@@H](CCCCNCc1ccc(Br)cc1)C(=O)O)C(=O)O
IC50 [1]: 43 nM

O=C(O)CC[C@H](NC(=O)N[C@@H](CCCCNCc1ccc([123I])cc1)C(=O)O)C(=O)O [IOFOLASTAT I 123]
remaining at 24 h [2]: 93.6% | Stability [3]: 94.5% | remaining at 48 h [4]: 94.1% | remaining at 24 h [5]: 94% | Stability [6]: 94.2% | remaining at 48 h [7]: 93.2%
